In ChEMBL document CHEMBL4613246, “Antimycobacterial Rufomycin Analogues from Streptomyces atratus Strain MJM3502” (J Nat Prod, 2020) one finds MBC data, which are given here for 12 compounds.

Starred links: 1 amine or outer side, 2 acyl side, 3 side chain; linkers in the order of their positions; H or OH if unused. Non-standard residues stand in square brackets, D forms with d. Residues, ends and D or L forms follow the SMILES beside them. Trp(1-CMe2(2S-oxiranyl)) = CC(C)([C@H]1CO1)n1cc(C[C@H](N)C(=O)O)c2ccccc21; Trp(1-(1,1-Me2-allyl)) = C=CC(C)(C)n1cc(C[C@H](N)C(=O)O)c2ccccc21; X3 = CC(C)([C@H](O)CCl)n1cc(C[C@H](N[*:1])C(=O)[*:2])c2ccccc21; Tyr(3-NO2) = N[C@@H](Cc1ccc(O)c([N+](=O)[O-])c1)C(=O)O; X1 = COC(OC)C(C)C[C@@H](C(=O)[*:2])N(C)[*:1]; X2 = C[C@H](CO)C[C@@H](C(=O)[*:2])N(C)[*:1]; Gly(E-crotyl) = C/C=C/C[C@H](N)C(=O)O; NMeL = CN[C@@H](CC(C)C)C(=O)O Some results are limits rather than exact numbers.

Assay [1] concerns Mycobacterium tuberculosis. Description: Bactericidal activity against Mycobacterium tuberculosis H37Rv harboring LuxAB gene assessed as reduction in microbial growth by measuring reduction in relative luminescence units after 7 days by luminometric method. It counts as functional. To be noted: 168 h. A digest of the protocol: (§1)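 Viability was read from an H37Rv luminescent reporter strain carrying plasmid pMV306hsp+LuxAB+G13+CDE. It was incubated with compound for two weeks, with luminescence read on days 7 and 14.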

For assay [2], the system named is Mycobacterium tuberculosis. Description: Bactericidal activity against Mycobacterium tuberculosis H37Rv harboring LuxAB gene assessed as reduction in microbial growth by measuring reduction in relative luminescence units after 14 days by luminometric method. It counts as functional. As to conditions: 336 h. In short, it runs like this:
as §1

As to `C/C=C/C[C@@H]1NC(=O)[C@H](CC(C)C)N2C(=O)[C@H](C[C@](C)(O)[C@H]2O)N(C)C(=O)[C@H](C)NC(=O)[C@H](Cc2ccc(O)c([N+](=O)[O-])c2)NC(=O)[C@H](CC(C)C)N(C)C(=O)[C@H](Cc2cn(C(C)(C)[C@H]3CO3)c3ccccc23)NC1=O`, the MBC in assay [1] was above 10 µM; in assay [2], 4.6 µM.

In the case of `C/C=C/C[C@@H]1NC(=O)[C@H](CC(C)C)N2C(=O)[C@H](CC(C)[C@H]2O)N(C)C(=O)[C@H](C)NC(=O)[C@H](Cc2ccc(O)c([N+](=O)[O-])c2)NC(=O)[C@H](CC(C)C)N(C)C(=O)[C@H](Cc2cn(C(C)(C)[C@H]3CO3)c3ccccc23)NC1=O` (some centres undefined), the MBC was above 10 µM in assay [1] and 0.88 µM in assay [2].

`C/C=C/C[C@@H]1NC(=O)[C@H](CC(C)C)N2C(=O)[C@H](C[C@@H](C)[C@H]2O)N(C)C(=O)[C@H](C)NC(=O)[C@H](Cc2ccc(O)c([N+](=O)[O-])c2)NC(=O)[C@H](CC(C)C)N(C)C(=O)[C@H](Cc2cn(C(C)(C)[C@H](O)CO)c3ccccc23)NC1=O`: the MBC in assay [1] was above 10 µM; in assay [2], 0.58 µM.

For `C=CC(C)(C)n1cc(C[C@@H]2NC(=O)[C@H](C/C=C/C)NC(=O)[C@H](CC(C)C)NC(=O)[C@H](CC(C)C)N(C)C(=O)[C@H](C)NC(=O)[C@H](Cc3ccc(O)cc3)NC(=O)[C@H](CC(C)C)N(C)C2=O)c2ccccc21` (HELM PEPTIDE1{A.[meL].L.[C/C=C/C[C@H](N[*:1])C(=O)[*:2]].[C=CC(C)(C)n1cc(C[C@H](N[*:1])C(=O)[*:2])c2ccccc21].[meL].Y}$PEPTIDE1,PEPTIDE1,1:R1-7:R2$$$V2.0), the MBC was above 10 µM in assay [1] and 5.2 µM in assay [2].

Consider `C=CC(C)(C)n1cc(C[C@@H]2NC(=O)[C@H](C/C=C/C)NC(=O)[C@H](CC(C)C)NC(=O)[C@H](CC(C)C)N(C)C(=O)[C@H](C)NC(=O)[C@H](Cc3ccc(O)c([N+](=O)[O-])c3)NC(=O)[C@H](CC(C)C)N(C)C2=O)c2ccccc21` (cyclo(A[NMeL]L[Gly(E-crotyl)][Trp(1-(1,1-Me2-allyl))][NMeL][Tyr(3-NO2)])), for which the MBC in assay [1] is above 10 µM; in assay [2], 4.5 µM.

Consider `C/C=C/C[C@@H]1NC(=O)[C@H](CC(C)C)NC(=O)[C@H](CC(C)C)N(C)C(=O)[C@H](C)NC(=O)[C@H](Cc2ccc(O)c([N+](=O)[O-])c2)NC(=O)[C@H](CC(C)C)NC(=O)[C@H](Cc2cn(C(C)(C)[C@H]3CO3)c3ccccc23)NC1=O` (cyclo(A[NMeL]L[Gly(E-crotyl)][Trp(1-CMe2(2S-oxiranyl))]L[Tyr(3-NO2)])), for which the MBC in assay [1] is above 10 µM; in assay [2], 2.2 µM.

In the case of `C/C=C/C[C@@H]1NC(=O)[C@H](CC(C)C)NC(=O)[C@H](CC(C)C)N(C)C(=O)[C@H](C)NC(=O)[C@H](Cc2ccc(O)c([N+](=O)[O-])c2)NC(=O)[C@H](CC(C)C)N(C)C(=O)[C@H](Cc2cn(C(C)(C)[C@H]3CO3)c3ccccc23)NC1=O` (cyclo(A[NMeL]L[Gly(E-crotyl)][Trp(1-CMe2(2S-oxiranyl))][NMeL][Tyr(3-NO2)])), the MBC is above 10 µM in assay [1] and 1 µM in assay [2].

Consider `C/C=C/C[C@@H]1NC(=O)[C@H](CC(C)C)NC(=O)[C@H](CC(C)C)N(C)C(=O)[C@H](C)NC(=O)[C@H](Cc2ccc(O)c([N+](=O)[O-])c2)NC(=O)[C@H](CC(C)C)N(C)C(=O)[C@H](Cc2cn(C(C)(C)[C@H](O)CCl)c3ccccc23)NC1=O` (cyclo(A[NMeL]L[Gly(E-crotyl)][X3][NMeL][Tyr(3-NO2)])), for which the values for the MBC in assay [1] and in assay [2] were above 10 µM and 3.1 µM, respectively.

With `C/C=C/C[C@@H]1NC(=O)[C@H](CC(C)C)NC(=O)[C@H](CC(C)C(OC)OC)N(C)C(=O)[C@H](C)NC(=O)[C@H](Cc2ccc(O)c([N+](=O)[O-])c2)NC(=O)[C@H](CC(C)C)N(C)C(=O)[C@H](Cc2cn(C(C)(C)[C@H]3CO3)c3ccccc23)NC1=O` (stereo partly drawn) (cyclo(A[X1]L[Gly(E-crotyl)][Trp(1-CMe2(2S-oxiranyl))][NMeL][Tyr(3-NO2)])), the MBC in assay [1] is above 10 µM; in assay [2], 1.1 µM.

For the compound `C=CC(C)(C)n1cc(C[C@@H]2NC(=O)[C@H](C/C=C/C)NC(=O)[C@H](CC(C)C)NC(=O)[C@H](C[C@H](C)CO)N(C)C(=O)[C@H](C)NC(=O)[C@H](Cc3ccc(O)c([N+](=O)[O-])c3)NC(=O)[C@H](CC(C)C)N(C)C2=O)c2ccccc21` (cyclo(A[X2]L[Gly(E-crotyl)][Trp(1-(1,1-Me2-allyl))][NMeL][Tyr(3-NO2)])), the MBC in assay [1] is above 10 µM; in assay [2], 9.6 µM.

As for `NNC(=O)c1ccncc1` [ISONIAZID], the MBC in assay [1] turned out to be 0.99 µM; in assay [2], 4 µM.

In the case of `CO[C@H]1/C=C/O[C@@]2(C)Oc3c(C)c(O)c4c(O)c(c(/C=N/N5CCN(C)CC5)c(O)c4c3C2=O)NC(=O)/C(C)=C\C=C\[C@H](C)[C@H](O)[C@@H](C)[C@@H](O)[C@@H](C)[C@H](OC(C)=O)[C@@H]1C` [RIFAMPIN], the MBC in assay [1] worked out at 0.24 µM; in assay [2] it was 0.12 µM.
